Shown are actives, neighbours in structure and some others; about 1.9% of the full set was active somewhere.
CHRM5 PAM: positive allosteric modulators of human muscarinic M5 receptor; CHO-K1 hM5, Fluo-8 calcium, ACh EC20 PAM; 0% = ACh EC20, 100% = ACh EC100; activation, % at 3 µM; AID 624038; 0.3% of 360,000 active;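 active means activation above the run cutoff, the mean activation of all test compounds plus 3 SD, cut at about 18% in these data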
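system = human M5 receptor in CHO-K1 cells | compound = one concentration, 3 µM final (nominal) | schedule = Post-acetylcholine fluorescence recording 140 s | signal = Fluo-8 calcium dye fluorescence, kinetic read | benchmarks = low control EC20 acetylcholine (0%), high control EC100 acetylcholine (100%) | repeats = singlicate, one well per test compound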
CHRM4 antagonist: blocks acetylcholine activation of human M4 receptor; CHO-hM4 cells, ACh EC80, Fluo-8 calcium fluorescence; 0.73% of 360,000 active; P08173; inhibition, % at 3 µM; AID 624125;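 active means inhibition above its plate's cutoff, the mean inhibition of sample wells plus 3 SD, cut at about 27% in these data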;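 further: 0% = acetylcholine EC80 with DMSO and 100% = DMSO without agonist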
Target sequence (P08173 whole entry, looked up): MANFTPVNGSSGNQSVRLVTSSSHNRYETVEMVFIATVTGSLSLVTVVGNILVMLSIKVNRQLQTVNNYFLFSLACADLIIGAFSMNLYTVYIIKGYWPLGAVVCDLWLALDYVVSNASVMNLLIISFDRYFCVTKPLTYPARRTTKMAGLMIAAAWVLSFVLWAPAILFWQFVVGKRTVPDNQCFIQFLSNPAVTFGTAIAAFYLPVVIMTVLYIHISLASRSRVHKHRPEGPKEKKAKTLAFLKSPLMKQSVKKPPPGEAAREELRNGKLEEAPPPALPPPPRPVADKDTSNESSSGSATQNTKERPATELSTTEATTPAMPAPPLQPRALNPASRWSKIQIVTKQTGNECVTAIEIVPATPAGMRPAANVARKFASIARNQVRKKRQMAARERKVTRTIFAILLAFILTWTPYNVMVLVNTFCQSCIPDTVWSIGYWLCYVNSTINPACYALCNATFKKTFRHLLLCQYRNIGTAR
CHRM4 agonist: agonists of human muscarinic M4 receptor (CHRM4) | CHO-K1 hM4/Gqi5, Fluo-8 calcium fluorescence; vehicle 0%, full acetylcholine response 100% | activation, % at 3 µM | 0.14% of 360,000 active | P08173;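 active means activation above the run mean over all test wells plus 3 SD, cut at about 32% in these data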;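 further: peak over basal fluorescence ratio per well then scaled between controls; 0% = DMSO wells and 100% = acetylcholine at EC100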
CHRM5 agonist: CHRM5 agonism in calcium assay | activation, % at 3 µM | AID 624037 | 0.19% of 360,000 active | CHO-K1 hM5 cells, Fluo-8 calcium fluorescence; 0% DMSO wells, 100% maximal acetylcholine response;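 active means activation above the run's mean over test compounds plus 3 SD, cut at about 23% in these data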;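 further: signal is peak over basal fluorescence ratio across the kinetic read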
CHRM5 antagonist: CHRM5 antagonism in calcium assay; P08912; CHO-hM5 cells, Fluo-8 calcium fluorescence, ACh EC80; inhibition, % at 3 µM; 0.59% of 360,000 active;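 active means inhibition above a per-plate cutoff, the mean of that plate's test compounds plus 3 SD, cut at about 27% in these data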;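 further: 0% = acetylcholine EC80 with DMSO and 100% = DMSO without agonist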
M4 PAM: positive allosteric modulators of human muscarinic M4 receptor | P08173 | CHO-K1 hM4/Gqi5, Fluo-8 calcium fluorescence, ACh EC20; 0% = ACh EC20, 100% = maximal ACh | activation, % at 3 µM | 0.4% of 360,000 active;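 active means activation above its plate's cutoff, the mean activation of sample wells plus 3 SD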
* hit, by the source's call.

SMILES	CHRM5 PAM	CHRM4 antagonist	CHRM4 agonist	CHRM5 agonist	CHRM5 antagonist	M4 PAM
COc1ccc2c(c1)Cc1sc(NC(=O)c3ccco3)nc1-2	-15	-14	2	9	4	27*
Cc1ccc(C)c(N2CCN(S(=O)(=O)c3ccc4c(c3)NC(=O)CC(=O)N4)CC2)c1	-19	88*	1	-3	4	-17
Cc1ccc(C(=O)NCCNc2ncc(C(F)(F)F)cc2Cl)cc1[N+](=O)[O-]	-16	11	7	-7	27*	-20
O=C(COC(=O)c1cc[n+]([O-])cc1)Nc1c(Cl)cccc1C(F)(F)F	-1	-1	2	3	3	6
CSc1nc2ccccc2n1Cc1c(Cl)cccc1Cl	21*	-2	1	-12	10	-12
COC(=O)N1C(=O)[C@@](c2ccc(OC)cc2)(C(C)C)N1C(=O)OC	20*	-4	1	3	-3	13
O=C(O)C1CCCCC1C(=O)NCc1ccc(F)cc1 (stereo unspecified)	4	-1	0	2	-2	34*
CN(C)CCOc1ccc2c(c1)C(=O)C(=Cc1ncc([N+](=O)[O-])n1C)C2	3	-11	0	-2	21	5
CCCS(=O)(=O)NC(=O)C1(C)CCCN(C(=O)c2ccco2)C1 (stereo unspecified)	-1	8	0	0	5	-4
COc1cc(NC(=O)Cc2ccccc2)ccc1NC(=O)c1ccccc1	-3	14	2	1	7	-1
COCCCn1c(SCC(=O)NC(C)C)nnc1-c1ccccc1	19*	2	1	-1	-15	8
COc1ccccc1CNc1nc(NCc2ccccc2OC)c2sccc2n1	-14	11	12	3	25	-10
Cc1cccc(N2CCN(C(=O)Cn3sc4nc(C)cc(C)c4c3=O)CC2C)c1 (stereo unspecified)	-16	54*	28	13	16	-16
O=C1C(=O)N(CCCc2ccccc2)c2ccccc21	-2	11	1	26*	-9	-5
Nn1c(SCc2cccc(F)c2)nnc1-c1cccnc1	-18	-1	18	1	15	-13
COc1ccc(NC(=O)Nc2ccc([N+](=O)[O-])cc2)cn1	-13	0	22	8	34*	-9
COc1cc(CN2CCN(C(c3ccccc3)c3ccccc3)CC2)cc(OC)c1OC	-33	45*	-2	-26	9	-17
Cc1ccc(S(=O)(=O)N(C)C)cc1NC(=O)c1cc(-c2ccncc2)nc2ccccc12	-24	-12	16	3	9	-7
COCCNC(=O)C1CCCN(C(=O)C2(c3ccc(Cl)cc3)CCCC2)CC1 (stereo unspecified)	-2	-11	1	-1	4	2
CCOc1ccc(NS(=O)(=O)c2ccc(NC(=S)NC(=O)CC(C)C)cc2)cc1	-3	9	13	10	20	5
Cc1ccc2c(c1)sc[n+]2Cc1ccccc1	21*	21	-1	19	10	-2
C[C@@H]1CN([C@H](C)CO)C(=O)c2cc(NC(=O)Nc3ccc(C(F)(F)F)cc3)ccc2O[C@H]1CN(C)S(=O)(=O)c1cccs1	2	-1	1	0	6	0
CNc1cncc(-c2cccc(C(=O)N(C)C)c2)n1	1	-2	0	-1	0	4
Oc1nc(-c2ccc(Cl)cc2)n2ccncc12	-1	-5	1	-4	11	0
COc1ccccc1CNC(=O)CN1C(=O)c2ccc([N+](=O)[O-])cc2C1=O	-11	11	4	-2	30*	-9
SMILES	CHRM5 PAM	CHRM4 antagonist	CHRM4 agonist	CHRM5 agonist	CHRM5 antagonist	M4 PAM
O=C(O)CN(c1ccccn1)S(=O)(=O)c1ccc(Cl)cc1	13	-4	0	-2	-8	20*
Cc1nn(CCCC(=O)Nc2cccnc2Cl)c(C)c1[N+](=O)[O-]	0	29*	1	0	3	12
CC1CC2(CCCCC2)N2C(=O)C(=O)c3cccc1c32 (stereo unspecified)	-11	6	-3	63*	-6	8
CCCCCCN1C[C@@H](n2cc(C3CC3)nn2)[C@H](O)C[C@@H]1c1ccccc1	-3	-8	1	0	-7	-2
O=C(CN1CCCC(O)C1)N1c2ccccc2Sc2ccc(C(F)(F)F)cc21 (stereo unspecified)	-16	65*	1	-11	41*	-20
COc1ccc(S(=O)(=O)N2CCC(O)(c3ccc(Cl)cc3)CC2)cc1	-13	9	5	-6	2	-7
O=C(Nc1ccccc1OC(F)F)c1ccc(F)cc1	24*	-5	0	-1	-16	12
CC(C)N1CCC1(C)C(=O)Nc1cccc2ccccc12 (stereo unspecified)	5	-5	0	-4	12	1
CCCCNc1c(-c2ccc(SC3CCCCC3)cc2)nc2ccccn12	0	21	6	5	6	0
CN(C)CC#CCOC(c1ccccc1)c1ccccc1	-35	27*	0	-17	26	-24
CCN(CC(=O)Nc1c(F)cccc1F)C(=O)/C=C/c1ccc(OCC#N)c(OC)c1	1	-6	2	4	-2	29*
CCOC(=O)C1(CCCc2ccccc2)CCN(C2CCN(C(C)=O)CC2)CC1	-36	-8	1	-19	30*	-9
CCOC(=O)C1=CCN(S(=O)(=O)c2ccc(F)cc2)C1c1ccc(F)cc1 (stereo unspecified)	-4	-11	13	-4	1	-8
COc1ccc(C(=O)NNC(=S)NC(=O)c2cccnc2)cc1	-9	2	0	-3	15	0
CC1=CC(C)(C)N2C(=O)C(=O)c3cc(OC(=O)c4ccco4)cc1c32	-12	-1	20	36*	9	-11
COCCn1c(SCC(=O)NCc2ccccc2)nnc1-c1ccco1	2	-17	0	-2	3	18*
Cc1ccc(NC2=C/C(=N/S(=O)(=O)c3cccs3)c3ccccc3C2=O)cc1C	-3	-9	1	1	4	2
CCN(C(=O)CC(C)C)c1nnc(Cn2nnc3ccccc32)s1	-12	-3	9	5	2	-7
Cc1sc2ncnc(N3CCC(C(=O)Nc4ccc(Cl)cc4Cl)CC3)c2c1C	5	0	13	0	0	38*
CC1=C(C(=O)N(C)C)CC(CC(=O)NCCCCc2ccccc2)C(=O)N1CCCN1CCCC1=O (stereo unspecified)	-10	-15	1	0	7	22*
Cc1ccc(C)c(C(=O)CSc2n[nH]c(C(C)C)n2)c1	34*	-20	1	-2	-4	2
COc1cccc(CN2CCNC(=O)C2CC(=O)NCCCN2CCCC2=O)c1 (stereo unspecified)	7	-5	0	-1	-11	15*
